# Assay outcomes (PubChem)
# This is one part of a sample in which hits are shown more often than they occur.
# L major viab = inhibitors of Leishmania major promastigote growth | Leishmania major promastigotes, resazurin fluorescence viability | inhibition, % at 10 µM | 200,000 compounds, 9% hits; in the data active means inhibition above about 50%;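 further: promastigotes grown with compound for 44 hours at 28 °C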
# S1P4 ag = activates the human S1P4 receptor; O95977; S1P4-expressing cell line, agonist reporter assay; activation, % at 4.98 µM; 220,000 compounds, 0.35% hits; in the data active means activation above about 11%;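 further: 0% = DMSO vehicle and 100% = reference agonist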
# MDM2 E3 inh = inhibitors of human Mdm2 E3 ubiquitin ligase | cell-based MDM2 ubiquitination luciferase reporter, 2 h; 0 = plate control, 100 = twice control, blank-subtracted | 210,000 compounds, 0.11% hits | AID 1230 | signal enhancement, % at 5 µM | Q00987;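 active means signal enhancement of 30% or more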;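 further: luminescence tracks abundance of the self-degrading MDM2-luciferase fusion protein; higher signal means inhibition of MDM2 E3 ligase activity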
#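 Timing – 2 h compound exposure at 37 °C · Assay system – mammalian cells stably expressing self-ubiquitinating, self-degrading MDM2 E3–luciferase fusion · Amount – 2000 cells seeded into each well · Measure – % luminescence enhancement versus blank-corrected plate control mean · Measured by – SteadyLite luminescence, 15 min reagent step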
# S1P3 antagonist = blocks the human S1P3 receptor; Q99500; CHO S1P3 NFAT-BLA reporter, FRET fluorescence, antagonist mode; inhibition, % at 4.98 µM; 170,000 compounds, 0.27% hits;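 active means inhibition above the plate cutoff, the mean inhibition of test wells on that plate plus 3 SD, cut at about 28% in these data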;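 further: cells challenged with S1P at its EC80 of 0.8 µM; blue over green emission ratio from cleaved BLA substrate after 4 h stimulation; 0% = S1P-stimulated wells and 100% = unstimulated DMSO-only wells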
# Target sequence (Q99500 whole entry, looked up): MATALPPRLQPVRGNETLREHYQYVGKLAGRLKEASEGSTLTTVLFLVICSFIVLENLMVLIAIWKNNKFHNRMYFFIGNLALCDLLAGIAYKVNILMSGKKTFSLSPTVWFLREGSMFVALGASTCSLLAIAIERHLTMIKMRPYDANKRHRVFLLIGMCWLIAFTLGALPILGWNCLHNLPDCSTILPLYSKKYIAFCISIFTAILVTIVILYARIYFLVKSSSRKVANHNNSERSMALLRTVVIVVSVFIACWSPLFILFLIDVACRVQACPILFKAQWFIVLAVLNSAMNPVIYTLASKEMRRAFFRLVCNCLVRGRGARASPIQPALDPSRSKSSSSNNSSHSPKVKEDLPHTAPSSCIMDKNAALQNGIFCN
# S1P4 antag = antagonists of human S1P4 receptor; S1P4-expressing cells, antagonist mode, reporter read-out; inhibition, % at 4.98 µM; 220,000 compounds, 0.26% hits; in the data active means inhibition above about 29%;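 further: 0% = wells stimulated with agonist and 100% = vehicle wells without agonist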
# Numbers without * were called inactive; nt = not tested or not shown.
SMILES,L major viab,S1P4 ag,MDM2 E3 inh,S1P3 antagonist,S1P4 antag
CCC(Oc1cc(Cl)ccc1Cl)C(=O)NN1C(=O)C2C3CCC(C3=C(C)C)C2C1=O (stereo unspecified),98*,-1,-4,nt,1
COc1ccc(C(c2c(O)ccc3ccccc23)N2CCOCC2)c(OC)c1 (stereo unspecified),60*,1,-10,6,13
CC(C)(C)N=C1NC(=NC(C)(C)C)c2ccccc21,66*,0,-16,-18,-7
CN(C)S(=O)(=O)c1ccc(NC(=O)CNc2cc(S(=O)(=O)N3CCCC3)ccc2OCC(F)(F)F)cc1,1,1,-10,6,-7
Oc1ccccc1N=Nc1ccccc1O,100*,0,-10,-9,-9
CCCCOc1ccc(C(=O)N2CCC(C)CC2)cc1,-6,0,-18,-18,-8
COC(=O)c1sc(N2CCN(c3ccc(Cl)cc3)CC2)nc1N,2,2,-1,-31,-18
COc1ccc(C(=O)Nc2cccc(N(C)S(C)(=O)=O)c2)cc1OC,0,0,-5,-14,-3
Cc1ccc(Oc2nc(CN3CCOCC3)nc3sc4c(c23)CCC(C)C4)cc1 (stereo unspecified),76*,0,-12,0,-83
CCCC(=O)Nc1ccc2oc(-c3ccncc3)nc2c1,-2,0,-9,-30,-12
S=c1[nH]c(-c2ccc(Br)cc2)cn1CCc1ccccc1,-4,0,-15,2,6
CCN(CC)c1ccc(NC(=O)COc2ccccc2C#N)cc1S(=O)(=O)Nc1ccc(OC)cc1,99*,0,7,-15,-10
COc1ccc(NC(=O)C2CCC(C(C)(C)C)CC2)cc1S(=O)(=O)N1CCCCC1 (stereo unspecified),99*,-1,0,-4,-29
CCC(C)n1c(SCc2ccc([N+](=O)[O-])cc2)nc2ccsc2c1=O (stereo unspecified),20,-1,-22,10,8
CC(=O)c1cccc(NS(C)(=O)=O)c1,-8,1,-5,-15,-9
Cc1ccc(NS(=O)(=O)c2cc(NC(=O)C(C)Oc3ccccc3)ccc2C)c(C)c1 (stereo unspecified),98*,0,-5,-14,-11
N#CC1=CN(Cc2ccccc2)C=C(/C=N/Nc2ccccc2)C1,98*,0,-6,-11,-1
COC(=O)c1ccc(CSc2nc3ccccc3c(=O)n2Cc2ccco2)o1,97*,-1,-31,18,-11
CCOC(=O)c1c(NC(=O)CSc2nnc3c(n2)[nH]c2ccc(F)cc23)sc(C(C)=O)c1C,1,0,-15,nt,-2
CCN(CCCNC(=O)CN(C)S(=O)(=O)c1cccc2nsnc12)c1cccc(C)c1,34,0,-10,-11,-4
COc1ccccc1C(=O)N1CCN(Cc2ccc3c(c2)OCO3)CC1,-10,0,-1,nt,-19
COc1cccc(Cn2cc(N)cn2)c1,98*,2,3,-11,-6
COc1ccc(S(=O)(=O)NC(CC(=O)NCCc2ccc(OC)c(OC)c2)c2ccco2)cc1 (stereo unspecified),-1,0,-13,94*,-20
O=C(Nc1cccc(-c2cnc3ccccc3n2)c1)c1ccccc1,-5,0,-29,nt,11
COc1ccc(N=N/C(=C\O)C(=O)c2ccco2)cc1,4,2,-10,-18,-12
SMILES,L major viab,S1P4 ag,MDM2 E3 inh,S1P3 antagonist,S1P4 antag
CC1CC(N(C(=O)C2CC2)c2ccccc2)c2ccccc2N1C(=O)C1CC1 (stereo unspecified),-2,1,-13,-3,-16
O=S(=O)(NCC(c1cccnc1)N1CCN(c2ccc(F)cc2)CC1)c1ccccc1 (stereo unspecified),92*,1,nt,17,-11
COc1ccccc1/C=C1/C(=O)N(c2cc(C)cc(C)c2)C(c2cccc([N+](=O)[O-])c2)S1(=O)=O (stereo unspecified),19,-2,-1,-1,-11
CCCCCCCCCCCCOC(=O)C[N+](C)(C)C,nt,1,-13,-7,0
COc1ccc(C)cc1NC(=O)C(=O)NNC(=O)c1ccco1,-8,3,-26,nt,-23
COc1ccc(S(=O)(=O)N(C)CC(=O)NCc2cccnc2)cc1C,-4,0,-10,-4,-1
Cc1noc(C)c1CN1C(=O)NC2(CCCCCCC2)C1=O,100*,-1,-8,nt,-6
COP(=O)(OC)c1nc(-c2cccc3ccccc23)oc1NCCc1ccccc1,71*,1,-25,-8,9
CCCOc1ccc(N2C(=O)CC(N(CCOC34CC5CC(CC(C5)C3)C4)C(C)=O)C2=O)cc1 (stereo unspecified),12,3,-26,-6,-1
NC(=O)C1CC(=O)N(c2ccc(OCc3ccccc3Cl)cc2)C1 (stereo unspecified),-4,1,-7,-12,-19
COCCNC(=O)/C(C#N)=C/c1ccc(O)c([N+](=O)[O-])c1,3,0,-5,-16,-22
O=C(CSc1nnc(-c2cccnc2)n1Cc1ccco1)c1ccccc1,-7,0,-12,4,-5
Cc1ccc(C2=NN3C(C2)c2ccccc2OC32C(=O)Nc3ccccc32)cc1 (stereo unspecified),100*,-2,-1,nt,-16
CCCC1=[N+](CC(=O)c2ccccc2)CCn2c(C)ccc21,90*,-1,-14,nt,-4
COc1ccc(OC)c(/C=C/C(=O)N2CCCc3ccccc32)c1,23,0,-7,3,-7
C=C(C)CNC(=S)N1CCNC(=O)C1CC(=O)OC (stereo unspecified),78*,-1,6,4,-6
O=C(Nc1ccc(F)cc1)N1CCN2C(=O)c3ccccc3C12c1ccccc1 (stereo unspecified),14,-2,-12,nt,-17
CC(/C=C/c1ccccc1)=N/NC(=O)c1cccc(Br)c1,72*,-1,-4,-15,-10
O=C1c2cnc3nc(SCc4cccc(Cl)c4)nn3c2CC2c3ccccc3CCN12 (stereo unspecified),56*,0,-3,nt,-1
CCOC(=O)c1c(CN(C)C)n(C)c2ccc(OC(C)=O)cc12,67*,1,-19,-4,-4
COc1ccc(-c2[nH]c(-c3ccccc3)nc2SCC(=O)NC2CCCC2)cc1,20,1,nt,-4,4
CCOc1cc(/C=N/N=C(N)N)ccc1OCc1ccc(Cl)cc1,100*,1,-5,-4,-22
COc1ccc(NC(=S)N(CCCN2CCCC2)Cc2cccn2Cc2ccc(Cl)cc2)cc1Cl,100*,-1,-23,6,20
CCOC(=O)c1cnc(-n2nc(C)cc2C)nc1Nc1ccc(C)cc1,5,-1,-2,nt,-13
c1ccc2c(c1)nc(N1CCCCCC1)c1ccccc12,nt,1,-11,-10,-13
COc1ccccc1C(=O)NNC(=S)NC(=O)c1sc2ccccc2c1Cl,54*,5,-3,-5,-5
